ChEMBL document CHEMBL3351507, “11H-Pyrido[3',2':4,5]pyrrolo[3,2-c]cinnoline and pyrido[3',2':4,5]pyrrolo[1,2-c][1,2,3]benzotriazine: two new ring systems with antitumor activity” (2014)
Activity calls are given as the source filed them. No cut-off for these calls is given here.

Tests used:
MOLT-4 = assay: Cytotoxicity against human MOLT4 cells assessed as growth inhibition after 72 hrs by MTT assay; type: functional; settings: MOLT-4, 72 h
SR = assay: Cytotoxicity against human SR cells assessed as growth inhibition after 72 hrs by MTT assay; type: functional
Outline: (§1)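 NCI 60-cell-line panel screen. Compounds were tested at 5 concentrations in 10-fold dilution (10^-4 to 10^-8 M) across the full panel. GI50 was taken as the molar concentration giving 50% inhibition of net cell growth.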

[1] = Cytotoxicity against human EKVX cells assessed as growth inhibition after 72 hrs by MTT assay; type: functional
HOP-62 = assay: Cytotoxicity against human HOP62 cells assessed as growth inhibition after 72 hrs by MTT assay; type: functional; settings: HOP-62, 72 h
HOP-92 = assay: Cytotoxicity against human HOP92 cells assessed as growth inhibition after 72 hrs by MTT assay; type: functional; settings: HOP-92, 72 h
NCI-H322M = assay: Cytotoxicity against human NCI-H322M cells assessed as growth inhibition after 72 hrs by MTT assay; type: functional
NCI-H522 = assay: Cytotoxicity against human NCI-H522 cells assessed as growth inhibition after 72 hrs by MTT assay; type: functional; settings: NCI-H522, 72 h; outline: as §1
HCC 2998 = assay: Cytotoxicity against human HCC2998 cells assessed as growth inhibition after 72 hrs by MTT assay; type: functional; settings: HCC 2998, 72 h
KM12 = assay: Cytotoxicity against human KM12 cells assessed as growth inhibition after 72 hrs by MTT assay; type: functional; settings: KM12, 72 h
SF-295 = assay: Cytotoxicity against human SF295 cells assessed as growth inhibition after 72 hrs by MTT assay; type: functional; settings: SF-295, 72 h; outline: as §1
SNB-75 = assay: Cytotoxicity against human SNB75 cells assessed as growth inhibition after 72 hrs by MTT assay; type: functional; settings: SNB-75, 72 h; outline: as §1
LOX IMVI = assay: Cytotoxicity against human LOXIMVI cells assessed as growth inhibition after 72 hrs by MTT assay; type: functional
Malme-3M = assay: Cytotoxicity against human MALME-3M cells assessed as growth inhibition after 72 hrs by MTT assay; type: functional
MDA-MB-435 = assay: Cytotoxicity against human MDA-MB-435 cells assessed as growth inhibition after 72 hrs by MTT assay; type: functional; settings: MDA-MB-435, 72 h
SK-MEL-2 = assay: Cytotoxicity against human SK-MEL-2 cells assessed as growth inhibition after 72 hrs by MTT assay; type: functional; settings: SK-MEL-2, 72 h; outline: as §1
SK-MEL-28 = assay: Cytotoxicity against human SK-MEL-28 cells assessed as growth inhibition after 72 hrs by MTT assay; type: functional; settings: SK-MEL-28, 72 h; outline: as §1
[2] = Cytotoxicity against human NCI-ADR-RES cells assessed as growth inhibition after 72 hrs by MTT assay; type: functional
A498 = assay: Cytotoxicity against human A498 cells assessed as growth inhibition after 72 hrs by MTT assay; type: functional; settings: A498, 72 h
CAKI-1 = assay: Cytotoxicity against human Caki1 cells assessed as growth inhibition after 72 hrs by MTT assay; type: functional; settings: CAKI-1, 72 h
MCF7 = assay: Cytotoxicity against human MCF7 cells assessed as growth inhibition after 72 hrs by MTT assay; type: functional; settings: MCF7, 72 h
MDA-MB-231 = assay: Cytotoxicity against human MDA-MB-231 cells assessed as growth inhibition after 72 hrs by MTT assay; type: functional; settings: MDA-MB-231, 72 h
[3] = Cytotoxicity against human Hs578T cells assessed as growth inhibition after 72 hrs by MTT assay; type: functional; settings: Hs-578T
BT-549 = assay: Cytotoxicity against human BT549 cells assessed as growth inhibition after 72 hrs by MTT assay; type: functional; settings: BT-549, 72 h
[4] = Cytotoxicity against human LoVo/DX cells assessed as growth inhibition after 72 hrs by MTT assay; type: functional
Outline: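 Cells were grown in medium with 10% heat-inactivated FBS plus penicillin/streptomycin: RPMI-1640 for Jurkat and CEM, DMEM for A-431, HAM's F12 for LoVo. The doxorubicin-resistant LoVo subclone was kept with 0.1 µg/mL doxorubicin. Cells were seeded at 5x10^3 per well and pre-incubated 24 h at 37 °C.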

Jurkat [5] = assay: Cell cycle arrest in human Jurkat cells assessed as accumulation at G1 phase at 0.5 uM after 24 hrs by propidium iodide staining-based flow cytometry (reference value: 62.6%); type: functional
Jurkat [6] = assay: Cell cycle arrest in human Jurkat cells assessed as accumulation at S phase at 0.5 uM after 24 hrs by propidium iodide staining-based flow cytometry (reference value: 15.5%); type: functional
Jurkat [7] = assay: Cell cycle arrest in human Jurkat cells assessed as accumulation at G2/M phase at 0.5 uM after 24 hrs by propidium iodide staining-based flow cytometry (reference value: 21.9%); type: functional
Jurkat [8] = assay: Cell cycle arrest in human Jurkat cells assessed as accumulation at subG1 phase at 0.25 uM after 24 hrs by propidium iodide staining-based flow cytometry (reference value: 5.3%); type: functional
Jurkat [9] = assay: Induction of apoptosis in human Jurkat cells assessed as loss of plasma membrane asymmetry at 250 to 500 nM after 24 hrs by annexin V-FITC/propidium iodide staining-based flow cytofluorimetric analysis; type: functional, cell-based
Outline: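 Jurkat cells were incubated with 250 or 500 nM compound for 6 h or 24 h. They were then double-stained with Annexin V-FITC and propidium iodide and analysed by flow cytometry (488 nm excitation; emission 525 and 585 nm). Mean ± SEM of 3 experiments.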

Jurkat [10] = assay: Induction of apoptosis in human Jurkat cells assessed as caspase-9 activation at 500 nM after 6 hrs by plate reader analysis; type: functional, cell-based
Outline: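 Jurkat cells were treated with 500 nM compound for 6 h and 24 h, then lysed. Lysates were incubated with pNA-conjugated substrates: Ac-DEVD (caspase-3), Ac-IETD (caspase-8) and LEHD (caspase-9). pNA release was read at 405 nm and normalized to Bradford protein. Results are expressed as fold increase over untreated control.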

Jurkat [11] = assay: Induction of ROS generation in human Jurkat cells at 500 nM after 24 hrs by HE/DCFH2-DA staining-based flow cytometry relative to control; type: functional, cell-based
Outline: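 Jurkat cells were exposed to 500 nM compound for 24 h, then loaded in HBSS with 2.5 µM hydroethidine or 0.1 µM H2DCFDA for 30 min at 37 °C. Flow cytometry used 488 nm excitation, with emission at 585 nm (HE) or 530 nm (DCF). Mean ± SEM of 3 experiments.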

Jurkat [12] = assay: Induction of apoptosis in human Jurkat cells assessed as lysosomal dysfunction at 250 to 500 nM after 24 hrs by acridine orange staining-based flow cytometry relative to control; type: functional, cell-based
Outline: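 Jurkat cells were treated for 24 h at two concentrations, then stained with acridine orange. Flow cytometry (488 nm excitation, FL3 emission) scored red fluorescence of intact lysosomes. Mean ± SEM of at least 3 experiments, compared with control.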

Row | Structure (SMILES) | GI50 (MOLT-4) [µM] | GI50 (SR) [µM] | GI50 [1] [µM] | GI50 (HOP-62) [µM] | GI50 (HOP-92) [µM] | GI50 (NCI-H322M) [µM] | GI50 (NCI-H522) [µM] | GI50 (HCC 2998) [µM] | GI50 (KM12) [µM] | GI50 (SF-295) [µM] | GI50 (SNB-75) [µM] | GI50 (LOX IMVI) [µM] | GI50 (Malme-3M) [µM] | GI50 (MDA-MB-435) [µM] | GI50 (SK-MEL-2) [µM] | GI50 (SK-MEL-28) [µM] | GI50 (A498) [µM] | GI50 (CAKI-1) [µM] | GI50 (MCF7) [µM] | GI50 (MDA-MB-231) [µM] | further results
1 | COc1cc2nnn3c4ncccc4c(N=O)c3c2cc1OC | < 0.01 | 0.018 | 3.31 | 1.9 | 0.039 | 22.7 | 4.01 | 1 | 1.38 | 2.62 | 2.25 | 0.92 | 2.89 | 2.38 | 17.3 | 9.1 | 15.8 | 0.048 | 0.26 | 2.6 | GI50 [2]: 0.38 µM; GI50 [3]: 6.8 µM; GI50 (BT-549): 5.53 µM; GI50 [4]: 4.33 µM; Activity (Jurkat [5]): 21%; Activity (Jurkat [6]): 24.7%; Activity (Jurkat [7]): 54.3%; Activity (Jurkat [8]): 18.7%; Activity (Jurkat [9]): Active; Activity (Jurkat [10]): Active; Activity (Jurkat [11]): Active; Activity (Jurkat [12]): inactive
2 | COc1ccc2c(c1)nnn1c3ncccc3c(N=O)c21 | 0.0094 | 0.009 | 3.38 | 7.51 | 0.042 | 9.67 | 1.25 | 7.23 | 1.03 | 4.69 | 0.85 | 0.8 | 0.77 | 1.94 | 2.18 | 3.48 | 1.27 | 0.089 | 0.13 | 1.26 | GI50 [2]: 1.42 µM; GI50 [3]: 1.17 µM; GI50 (BT-549): 5.06 µM; GI50 [4]: 0.65 µM; Activity (Jurkat [5]): 28.1%; Activity (Jurkat [6]): 27.2%; Activity (Jurkat [7]): 44.7%; Activity (Jurkat [8]): 22.5%; Activity (Jurkat [9]): Active; Activity (Jurkat [10]): Active; Activity (Jurkat [11]): Active; Activity (Jurkat [12]): inactive
3 | COc1cc2nnc3c4cccnc4[nH]c3c2cc1OC | 0.018 | 0.039 | 2.43 | 2.26 | 0.21 | 20.6 | 2.05 | 1.95 | 1.91 | 2.43 | 1.48 | 1.41 | 2.28 | 2.23 | 11.3 | 4.49 | 2.74 | 0.18 | 0.34 | 2.69 | GI50 [3]: 3.7 µM; GI50 (BT-549): 3.7 µM
4 | O=Nc1c2cccnc2n2nnc3ccc(Cl)cc3c12 | 0.018 | 0.017 | 1.83 | 1.44 | 0.1 | 8.6 | 0.95 | 8.4 | 0.91 | 2.07 | 1.42 | 1.03 | 1.22 | 1.26 | 2.28 | 1.06 | 1.91 | 0.13 | 0.57 | 0.68 | GI50 [2]: 0.43 µM; GI50 [3]: 1.05 µM; GI50 (BT-549): 1.78 µM
5 | COc1ccc2c(c1)nnc1c3cccnc3[nH]c21 | 0.029 | 0.031 | 2.82 | 5.47 | 0.082 | 10 | 1.09 | 8.23 | 1.22 | 1.59 | 0.64 | 0.76 | 1.06 | 1.44 | 1.96 | 11.8 | 8 | 0.11 | 0.23 | 1.42 | GI50 [2]: 1.79 µM; GI50 [3]: 3.47 µM; GI50 (BT-549): 3.43 µM; GI50 [4]: 1.21 µM; Activity (Jurkat [5]): 33.2%; Activity (Jurkat [6]): 28.6%; Activity (Jurkat [7]): 38.2%; Activity (Jurkat [8]): 27.8%; Activity (Jurkat [9]): Active; Activity (Jurkat [10]): Active; Activity (Jurkat [11]): Active; Activity (Jurkat [12]): inactive
